# In ChEMBL document CHEMBL1144684, “Evaluation of a series of naphthamides as potent, orally active vascular endothelial growth factor receptor-2 tyrosine kinase inhibitors” (J Med Chem, 2008):
# Calls of active or inactive are those of the source. The rule behind the calls is not given here.
# What was measured:
# [1] = test system: Mus musculus; assay: Cmax in mouse at 10 mg/kg, po; format: ADME, organism-based; design: dose 10 mg/kg, route oral; conditions: in vivo
# Method in brief: (§1)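 Compound given iv and po as single doses; vehicles: mouse iv PEG 400, po OraPlus; dog iv DMSO, po 1% Tween-80/2% HPMC/97% water; cynomolgus iv propylene glycol, po suspension.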
# [2] = test system: Liver microsomes; assay: Metabolic stability assessed as covalent binding in absence of NADPH in human liver microsomes at 10 uM after 1 hr; format: ADME, Microsome
# Method in brief: (§2)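 14C-labelled compound at 10 µM with human or rat liver microsomes (1 mg/mL) in 0.1 M potassium phosphate pH 7.4, with or without 1 mM NADPH and 1 mM glutathione, 60 min; quenched with ice-cold acetonitrile. Pellet washed with 80% methanol and ethanol/ether, solubilized, protein by BCA, radioactivity by scintillation counting.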
# [3] = AUC (0 to 24 hrs) in mouse at 10 mg/kg, po; format: ADME, organism-based; design: time < 24 hr, dose 10 mg/kg, route oral; conditions: plasma; method in brief: as §1
# [4] = test system: HT-29; assay: Antitumor activity in human HT29 cells xenografted CD1 nu/nu mouse assessed as inhibition of tumor growth at 3 mg/kg, po qd for 14 days; format: functional; conditions: HT-29, 336 h, read-out: TGI
# Method in brief: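 Female CD-1 nu/nu mice, 4–8 weeks, implanted sc in hind flank with 1 × 10^7 HT29 (DMEM high glucose, 5% FBS) or Calu-6 (RPMI 1640, 10% FBS) cells; treatment began at 13–14 days (~300 mm3). Methanesulfonate salt given po qd in OraPlus for 14 days; caliper volumes twice weekly; n = 10/group; RMANOVA with Scheffé test.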
# [5] = Tmax in mouse at 10 mg/kg, po; format: ADME, organism-based; design: dose 10 mg/kg, route oral; conditions: in vivo
# Method in brief: (§3)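 Oral suspension dosing; vehicles: mouse 10 mg/kg in OraPlus, dog 0.5 mg/kg in 1% Tween-80/2% HPMC/97% water, cynomolgus monkey 2 mg/kg.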
# [6] = Cmax in Sprague-Dawley rat at 2 mg/kg, po; format: ADME, organism-based; design: dose 2 mg/kg, route oral; conditions: in vivo
# Method in brief: (§4)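 Male Sprague–Dawley rats dosed iv via femoral vein as DMSO solution (1 or 0.5 mg/kg) or po by gavage as OraPlus suspension (pH 2.0–2.2 with methanesulfonic acid; 10 or 2 mg/kg). Serial jugular blood over 12–24 h; plasma acetonitrile precipitation, LC-MS/MS (MRM) with internal standard; noncompartmental parameters.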
# [7] = AUC (0 to infinity) in Sprague-Dawley rat at 2 mg/kg, po; format: ADME, organism-based; design: time infinity, dose 2 mg/kg, route oral; conditions: plasma; method in brief: as §4
# [8] = test system: HUVEC; assay: Selectivity of IC50 for VEGF-induced proliferation over IC50 for bFGF-induced proliferation of HUVEC; format: functional, Homo sapiens
# Method in brief: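 HUVECs were seeded at 3000 cells/well in DMEM/10% FBS with pen/strep and cultured for 22 h. They were preincubated 2 h with serially diluted compound, then stimulated with 50 ng/mL VEGF or 20 ng/mL bFGF for 72 h at 37 °C, 5% CO2. Cells were washed, frozen at -70 °C and stained with CyQuant. IC50s came from a four-parameter logistic fit, averaged over ≥2 experiments; the VEGF IC50 was compared against the bFGF IC50.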
# [9] = Volume of distribution at steady state in mouse at 2 mg/kg, iv; format: ADME, organism-based; design: dose 2 mg/kg, route intravenous; conditions: in vivo, read-out: Vdss
# Method in brief: (§5)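 Intravenous dosing of male/unspecified animals per species; vehicles: mouse 2 mg/kg in Peg 400, dog 0.5 mg/kg in DMSO, cynomolgus monkey 0.5 mg/kg in propylene glycol. Parameters from plasma concentration–time data by noncompartmental analysis.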
# [10] = test system: Mus musculus; assay: Inhibition of VEGF-induced vascular permeability in HEK293 cells over expressing mouse recombinant VEGF implanted in CD1 nu/nu mouse assessed as Matrigel plug at 30 mg/kg, po after 6 hrs; format: functional, organism-based; design: dose 30 mg/kg
# Method in brief: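 HEK293 cells transfected with murine VEGF (or empty vector) were suspended in Matrigel and injected sc into the ventral surface of CD-1 nu/nu mice. At 24 h post-implant, a single oral gavage dose was given as an OraPlus suspension (or vehicle). After 6 h, Evans blue dye was quantified in 1 cm2 of skin over the plug. Plasma was sampled at 6 h; n = 5/group.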
# [11] = Oral bioavailability in dog at 0.5 mg/kg, po; format: ADME, organism-based, Canis lupus familiaris; conditions: in vivo; method in brief: as §3
# [12] = target: Tyrosine-protein kinase Lck (Homo sapiens, UniProt P06239); assay: Inhibition of Lck
# Sequence of Tyrosine-protein kinase Lck (P06239 whole entry): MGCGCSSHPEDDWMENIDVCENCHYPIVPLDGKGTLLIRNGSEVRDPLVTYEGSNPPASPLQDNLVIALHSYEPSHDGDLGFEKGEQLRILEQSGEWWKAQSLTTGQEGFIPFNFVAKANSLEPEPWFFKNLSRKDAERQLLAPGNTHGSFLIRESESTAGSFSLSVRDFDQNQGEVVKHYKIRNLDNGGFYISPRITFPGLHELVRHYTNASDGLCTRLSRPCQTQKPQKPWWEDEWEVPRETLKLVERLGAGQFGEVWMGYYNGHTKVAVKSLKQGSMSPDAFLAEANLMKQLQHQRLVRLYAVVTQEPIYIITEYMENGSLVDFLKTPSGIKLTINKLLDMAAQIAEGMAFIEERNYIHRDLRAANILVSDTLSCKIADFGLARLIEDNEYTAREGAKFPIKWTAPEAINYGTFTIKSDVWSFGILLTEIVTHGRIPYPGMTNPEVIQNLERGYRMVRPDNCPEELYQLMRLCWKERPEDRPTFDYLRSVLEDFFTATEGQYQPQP
# [13] = target: Platelet-derived growth factor receptor alpha (Homo sapiens) (UniProt P16234); assay: Inhibition of PDGFRalpha
# Sequence of Platelet-derived growth factor receptor alpha (Homo sapiens) (P16234 whole entry): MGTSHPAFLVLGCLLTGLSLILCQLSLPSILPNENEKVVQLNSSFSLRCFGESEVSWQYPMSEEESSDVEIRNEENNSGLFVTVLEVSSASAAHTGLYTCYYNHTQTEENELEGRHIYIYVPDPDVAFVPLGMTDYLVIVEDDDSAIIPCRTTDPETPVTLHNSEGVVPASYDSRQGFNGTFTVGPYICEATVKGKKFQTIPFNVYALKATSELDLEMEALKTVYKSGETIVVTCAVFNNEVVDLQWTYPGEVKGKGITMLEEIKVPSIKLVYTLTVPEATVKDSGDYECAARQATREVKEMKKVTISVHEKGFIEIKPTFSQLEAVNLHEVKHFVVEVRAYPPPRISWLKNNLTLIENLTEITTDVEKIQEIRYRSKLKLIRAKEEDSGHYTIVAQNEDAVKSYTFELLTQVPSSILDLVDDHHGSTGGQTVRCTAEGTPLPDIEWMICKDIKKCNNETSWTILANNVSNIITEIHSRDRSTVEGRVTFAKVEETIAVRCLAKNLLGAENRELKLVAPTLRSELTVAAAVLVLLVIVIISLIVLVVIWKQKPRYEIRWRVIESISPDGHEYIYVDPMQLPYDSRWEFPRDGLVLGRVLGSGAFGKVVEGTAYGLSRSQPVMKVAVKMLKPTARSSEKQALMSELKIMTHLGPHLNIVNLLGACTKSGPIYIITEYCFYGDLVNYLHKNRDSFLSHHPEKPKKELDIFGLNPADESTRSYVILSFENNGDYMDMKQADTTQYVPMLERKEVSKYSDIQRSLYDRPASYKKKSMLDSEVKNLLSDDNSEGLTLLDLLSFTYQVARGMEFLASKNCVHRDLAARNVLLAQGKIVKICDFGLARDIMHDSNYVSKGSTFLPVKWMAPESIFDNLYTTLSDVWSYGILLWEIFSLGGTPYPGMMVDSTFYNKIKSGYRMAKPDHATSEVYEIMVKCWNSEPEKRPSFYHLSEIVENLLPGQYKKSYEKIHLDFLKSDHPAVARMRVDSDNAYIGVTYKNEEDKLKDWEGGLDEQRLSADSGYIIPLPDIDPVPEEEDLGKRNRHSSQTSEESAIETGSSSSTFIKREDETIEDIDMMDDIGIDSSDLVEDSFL
# [14] = Volume of distribution at steady state in cynomolgus monkey at 0.5 mg/kg, iv; format: ADME, organism-based, Macaca fascicularis; design: dose 0.5 mg/kg, route intravenous; conditions: in vivo, read-out: Vdss; method in brief: as §5
# [15] = Clearance in dog at 0.5 mg/kg, iv; format: ADME, organism-based, Canis lupus familiaris; design: dose 0.5 mg/kg, route intravenous; conditions: in vivo; method in brief: as §1
# [16] = test system: Mus musculus; assay: Cmax in human HT29 cell xenografted CD1 nu/nu mouse at 10 mg/kg, po qd; format: ADME, organism-based, HT-29; design: dose 10 mg/kg, route oral; conditions: in vivo
# [17] = test system: Liver microsomes; assay: Metabolic stability assessed as covalent binding in absence of NADPH in rat liver microsomes at 10 uM after 1 hr; format: ADME, Microsome; method in brief: as §2
# [18] = test system: Liver microsomes; assay: Metabolic stability assessed as covalent binding in presence of NADPH in human liver microsomes at 10 uM after 1 hr; format: ADME, Microsome; method in brief: as §2
# [19] = test system: Rattus norvegicus; assay: Inhibition of VEGF-induced angiogenesis in VEGF-soaked disk implanted in Sprague-Dawley rat cornea assessed as number of blood vessels intersecting the midpoint between disk and limbus after 7 days; format: functional; conditions: 168 h
# [20] = Protein binding in mouse plasma; format: ADME, cell-free; conditions: read-out: PPB (converted)
# Method in brief: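 Compound spiked into plasma at 5 µg/mL (12.9 µM) from a DMSO stock, incubated 37 °C 15 min, then ultracentrifuged 3 h at 37 °C. Supernatant below lipid layer measured by LC-MS (n = 6) against QC in plasma filtrate; % bound = 1 − (centrifuged concentration / mean QC) × 100.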
# [21] = target: Hepatocyte growth factor receptor (Homo sapiens, UniProt P08581); assay: Inhibition of c-Met
# Sequence of Hepatocyte growth factor receptor (P08581 whole entry): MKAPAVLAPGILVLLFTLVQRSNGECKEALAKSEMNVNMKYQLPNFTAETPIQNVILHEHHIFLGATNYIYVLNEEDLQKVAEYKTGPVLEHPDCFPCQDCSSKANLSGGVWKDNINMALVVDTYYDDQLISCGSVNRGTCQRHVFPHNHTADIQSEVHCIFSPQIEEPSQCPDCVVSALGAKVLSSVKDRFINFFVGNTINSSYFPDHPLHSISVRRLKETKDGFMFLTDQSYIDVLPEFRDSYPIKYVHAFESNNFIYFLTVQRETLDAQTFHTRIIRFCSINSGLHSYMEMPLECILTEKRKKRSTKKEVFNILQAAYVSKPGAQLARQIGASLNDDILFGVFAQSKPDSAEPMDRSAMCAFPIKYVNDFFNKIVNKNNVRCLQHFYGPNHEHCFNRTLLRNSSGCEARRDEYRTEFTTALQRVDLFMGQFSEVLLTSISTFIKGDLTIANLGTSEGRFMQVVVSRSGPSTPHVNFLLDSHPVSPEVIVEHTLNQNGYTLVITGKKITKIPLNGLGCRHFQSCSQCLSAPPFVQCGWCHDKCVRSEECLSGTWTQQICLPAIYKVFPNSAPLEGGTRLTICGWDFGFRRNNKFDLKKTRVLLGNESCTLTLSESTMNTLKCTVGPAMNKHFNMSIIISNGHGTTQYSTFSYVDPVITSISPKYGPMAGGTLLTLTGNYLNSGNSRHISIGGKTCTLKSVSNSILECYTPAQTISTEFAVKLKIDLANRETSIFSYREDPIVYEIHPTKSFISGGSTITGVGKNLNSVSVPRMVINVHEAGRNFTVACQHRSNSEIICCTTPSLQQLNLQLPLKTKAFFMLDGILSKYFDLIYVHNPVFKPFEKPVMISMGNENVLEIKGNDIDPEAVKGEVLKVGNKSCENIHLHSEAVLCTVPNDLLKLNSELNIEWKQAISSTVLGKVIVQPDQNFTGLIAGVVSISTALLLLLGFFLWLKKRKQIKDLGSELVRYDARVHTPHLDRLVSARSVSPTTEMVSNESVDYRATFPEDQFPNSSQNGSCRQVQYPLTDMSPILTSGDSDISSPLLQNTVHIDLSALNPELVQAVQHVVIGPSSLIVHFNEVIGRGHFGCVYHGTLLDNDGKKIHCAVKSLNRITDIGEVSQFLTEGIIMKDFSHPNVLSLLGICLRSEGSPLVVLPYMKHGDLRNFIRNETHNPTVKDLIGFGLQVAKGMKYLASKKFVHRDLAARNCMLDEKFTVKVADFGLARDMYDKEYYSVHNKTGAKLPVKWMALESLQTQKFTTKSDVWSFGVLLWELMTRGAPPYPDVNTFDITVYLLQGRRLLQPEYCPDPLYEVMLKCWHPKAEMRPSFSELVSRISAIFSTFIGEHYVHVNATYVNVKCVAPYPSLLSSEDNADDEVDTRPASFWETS
# [22] = target: Tyrosine-protein kinase ABL1 (Homo sapiens, UniProt P00519)
# [23] = Half life in mouse at 10 mg/kg, po; format: ADME, organism-based; design: dose 10 mg/kg, route oral; conditions: in vivo; method in brief: as §1
# [24] = Mean residence time in mouse at 2 mg/kg, iv; format: ADME, organism-based; design: dose 2 mg/kg, route intravenous; conditions: in vivo; method in brief: as §5
# [25] = Oral bioavailability in Sprague-Dawley rat at 2 mg/kg; format: ADME, organism-based; conditions: in vivo
# Method in brief: (§6)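 Male Sprague–Dawley rats dosed iv at 0.5 mg/kg as DMSO solution or po at 2 mg/kg as suspension in 100% OraPlus. Serial jugular blood, plasma LC-MS/MS quantitation, noncompartmental analysis.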
# [26] = AUC in VEGF-soaked disk implanted in Sprague-Dawley rat; format: ADME, organism-based; conditions: plasma
# [27] = Protein binding in cynomolgus monkey plasma; format: ADME, cell-free, Macaca fascicularis; conditions: read-out: PPB (converted)
# [28] = Tmax in cynomolgus monkey at 2 mg/kg, po; format: ADME, organism-based, Macaca fascicularis; design: dose 2 mg/kg, route oral; conditions: in vivo; method in brief: as §3
# [29] = target: Vascular endothelial growth factor receptor 1 (Homo sapiens, UniProt P17948); assay: Inhibition of human VEGFR1
# Sequence of Vascular endothelial growth factor receptor 1 (P17948 whole entry): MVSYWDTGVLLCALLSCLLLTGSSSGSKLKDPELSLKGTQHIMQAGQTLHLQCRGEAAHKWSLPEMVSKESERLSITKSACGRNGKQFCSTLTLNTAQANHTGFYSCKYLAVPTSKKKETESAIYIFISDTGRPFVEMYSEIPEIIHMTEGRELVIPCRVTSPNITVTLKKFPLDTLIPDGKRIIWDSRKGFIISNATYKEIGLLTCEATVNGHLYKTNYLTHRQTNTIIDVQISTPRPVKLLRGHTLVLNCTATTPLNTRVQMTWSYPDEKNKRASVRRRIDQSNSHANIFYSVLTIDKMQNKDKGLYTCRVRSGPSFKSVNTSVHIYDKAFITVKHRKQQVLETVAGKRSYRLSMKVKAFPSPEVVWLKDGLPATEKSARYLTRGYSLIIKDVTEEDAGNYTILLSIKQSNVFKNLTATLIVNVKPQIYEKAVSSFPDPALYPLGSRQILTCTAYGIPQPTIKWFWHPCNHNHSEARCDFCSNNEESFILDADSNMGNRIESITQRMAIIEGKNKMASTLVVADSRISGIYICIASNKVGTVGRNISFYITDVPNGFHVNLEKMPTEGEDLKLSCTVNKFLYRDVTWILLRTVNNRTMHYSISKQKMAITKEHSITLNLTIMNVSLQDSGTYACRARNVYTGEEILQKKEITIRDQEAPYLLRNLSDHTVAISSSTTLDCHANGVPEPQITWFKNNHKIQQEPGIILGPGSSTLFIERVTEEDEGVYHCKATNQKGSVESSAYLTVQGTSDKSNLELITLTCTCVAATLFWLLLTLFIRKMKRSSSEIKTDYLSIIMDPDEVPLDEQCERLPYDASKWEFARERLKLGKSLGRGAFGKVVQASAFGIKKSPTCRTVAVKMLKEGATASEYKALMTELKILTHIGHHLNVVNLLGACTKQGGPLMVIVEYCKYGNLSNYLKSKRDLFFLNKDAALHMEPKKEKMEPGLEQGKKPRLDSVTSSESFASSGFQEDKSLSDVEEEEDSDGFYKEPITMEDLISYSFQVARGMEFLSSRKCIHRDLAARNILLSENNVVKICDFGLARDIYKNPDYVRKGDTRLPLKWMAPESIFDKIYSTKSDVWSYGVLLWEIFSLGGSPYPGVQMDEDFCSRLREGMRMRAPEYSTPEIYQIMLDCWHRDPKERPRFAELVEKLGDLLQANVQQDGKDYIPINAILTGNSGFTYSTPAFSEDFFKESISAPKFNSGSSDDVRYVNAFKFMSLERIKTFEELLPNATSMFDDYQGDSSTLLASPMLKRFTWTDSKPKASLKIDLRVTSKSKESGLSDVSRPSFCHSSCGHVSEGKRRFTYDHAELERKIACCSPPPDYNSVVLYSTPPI
# [30] = Tmax in Sprague-Dawley rat at 2 mg/kg, po; format: ADME, organism-based; design: dose 2 mg/kg, route oral; conditions: in vivo; method in brief: as §6
# [31] = Volume of distribution at steady state in dog at 0.5 mg/kg, iv; format: ADME, organism-based, Canis lupus familiaris; design: dose 0.5 mg/kg, route intravenous; conditions: in vivo, read-out: Vdss; method in brief: as §5
structure (smiles),measurement,setting,value
COc1cc2nccc(Oc3ccc4c(C(N)=O)cccc4c3)c2cc1OC,Cmax,[1],890 ng/mL
same,Stability,[2],14 pmol/mg/h
same,AUC(0-t) at 24 h,[3],1500 ng·h/mL
same,inhibition in vivo at 3 mg/kg,[4],51%
same,Tmax,[5],0.25 h
same,Cmax,[6],1690 ng/mL
same,AUC(0-inf),[7],8450 ng·h/mL
same,Selectivity ratio,[8],>100
same,Vd,[9],5.74 L/kg
same,Cp,[10],2.3 µM
same,bioavailability,[11],73%
same,IC50,[12],300 nM
same,Activity,[13],Active
same,Vd,[14],6.82 L/kg
same,clearance,[15],1.72 mL/min/kg
same,Cmax,[16],1300 nM
same,Stability,[17],14 pmol/mg/h
same,Stability,[18],36 pmol/mg/h
same,ED50,[19],0.04 mg/kg
same,fraction unbound,[20],0.027
same,IC50,[21],6900 nM
same,IC50,[22],110 nM
same,half-life,[23],5.6 h
same,MRT,[24],2.3 h
same,bioavailability,[25],96%
same,AUC,[26],0.48 µM·h
same,fraction unbound,[27],0.008
same,Tmax,[28],0.83 h
same,Activity,[29],Active
same,Tmax,[30],1.6 h
same,Vd,[31],1.86 L/kg
